In ChEMBL document CHEMBL1147691, “Quinol fatty alcohols as promoters of axonal growth” (Bioorg Med Chem Lett, 2006) one finds Activity and IC50 data, which are given here for 17 compounds.

pIC50: −log10 of the molar value.

Test [1] relates to Cortical neurone. As to the kind of experiment: Growth promoting activity in axon relative to control. Type of test: functional, Mus musculus. Details: concentration or dose not given beside the values. A digest of the protocol:
(§1)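 Cortical neurons from E15 mouse embryos, trypsin-dissociated, grown 24 h on poly-L-lysine coverslips (37 °C, 5% CO2). On day 2, compound added for 24 h under the same conditions. On day 3, cells fixed and immunostained with anti-phosphoneurofilament (SMi312) and an Alexa488 secondary. Axonal growth given as % variation from control conditions; means ± SEM.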

In test [2] the test system is Radical scavenging activity. As to the kind of experiment: Hydroxyl radical scavenging activity by ABTS assay. The format is functional. A digest of the protocol:
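Competition assay for hydroxyl-radical scavenging in ethanolic medium: hydroxyl radicals oxidise ABTS to the stable ABTS•+ radical cation, read by absorbance at 405 nm. IC50 is the concentration giving a 50% decrease in ABTS•+, reported as the mean of three experiments.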

Test [3] has as its system Cortical neurone. Kind of test: Growth promoting activity in axon at 1 nM in presence of 10 ug/ml myelin protein of glial scar. Type of test: functional, Mus musculus. The gist of the method: as §1
Test [4] concerns Cortical neurone. As to the kind of experiment: Growth promoting activity in axon at 1 nM in presence of 100 ng/ml Sema3A of glial scar. The format is functional, Mus musculus. A digest of the protocol:
as §1

For test [5], the system named is Cortical neurone. Kind of test: Growth promoting activity in axon at 1 nM in presence of 1 ug/ml myelin protein of glial scar. The format is functional, Mus musculus. The gist of the method:
as §1

In test [6] the test system is Cortical neurone. Kind of test: Growth promoting activity in axon at 1 nM. The format is functional, Mus musculus. The gist of the method: as §1
Test [7] relates to Cortical neurone. Kind of test: Growth promoting activity in axon at 100 nM in presence of 1 ug/ml myelin protein of glial scar. Type of test: functional, Mus musculus. The gist of the method: as §1
The test system of test [8] is Cortical neurone. Kind of test: Growth promoting activity in axon at 100 nM in presence of 100 ng/ml Sema3A of glial scar. The format is functional, Mus musculus. A digest of the protocol: as §1
Test [9] concerns Cortical neurone. As to the kind of experiment: Growth promoting activity in axon at 100 nM. The format is functional, Mus musculus. The gist of the method: as §1
For test [10], the system named is Cortical neurone. As to the kind of experiment: Growth promoting activity in axon at 100 nM in presence of 10 ug/ml myelin protein of glial scar. The format is functional, Mus musculus. A digest of the protocol: as §1

As for `COc1cc(OC)c(OC)cc1CCCCCCCCCCCCCCCCCCO`, in the test on Cortical neurone [1], the Activity was 106%. In addition, in test [2], the pIC50 was 3.14.
As for `COc1cc(CCCCCCCCCCCCCCCCO)c(OC)c(OC)c1OC`, in the test with Cortical neurone [1], the Activity is reported as 127%.
With `COc1cc(OC)c(OC)cc1CCCCCCCCCCCCCCO`, the Activity in the test on Cortical neurone [1] is listed as 109%. Further, the pIC50 in test [2] is 3.14.
Turning to `COc1cc(OC)c(OC)cc1CCCCCCCCCCCCCCCO`, the Activity with Cortical neurone [1] was 152%. In addition, in test [2], the pIC50 is 3.14.
Take `COc1ccc(OC)c(CCCCCCCCCCCCCCCO)c1`: the Activity in the test with Cortical neurone [1] is listed as 181%; with Cortical neurone [3] it was -5.3%; in the test with Cortical neurone [4], 12.4%; with Cortical neurone [5], 18.4%; with Cortical neurone [6] it was 81%. The compound also gave a pIC50 in [2] of under 2.00.
As to `COc1cc(CCCCCCCCCCCCCCCCCCO)c(OC)c(OC)c1OC`, the Activity in the test with Cortical neurone [1] is 103%.
Consider `COc1ccc(OC)c(CCCCCCCCCCCCO)c1`, for which the Activity in the test with Cortical neurone [1] came out at 109%. In addition, the pIC50 in test [2] was under 2.00.
With `COc1cc(CCCCCCCCCCCCCCCO)c(OC)c(OC)c1OC`, the Activity with Cortical neurone [1] came to 158%.
As for `COc1cc(OC)c(OC)cc1CCCCCCCCCCCCO`, the Activity in the test on Cortical neurone [1] is recorded as 108%. In addition, in test [2], the negative-log IC50 (pIC50) was 3.14.
In the case of `COc1cc(CCCCCCCCCCCCO)c(OC)c(OC)c1OC`, the Activity in the test on Cortical neurone [1] is listed as 100%.
As for `COc1ccc(OC)c(CCCCCCCCCCCCCCCCO)c1`, in the test on Cortical neurone [1], the Activity was found to be 120%. The compound further gave a pIC50 in test [2] of under 2.00.
On to `COc1ccc(OC)c(CCCCCCCCCCCCCCCCCCO)c1`, for which, in the test on Cortical neurone [1], the Activity was determined as 109%. Further, in test [2], the negative-log IC50 (pIC50) is under 2.00.
For `CC1=C(CCCCCCCCCCCCCCCO)C(C)(C)CCC1=O`, the Activity is recorded as 150% in the test with Cortical neurone [1]; 28.8% with Cortical neurone [7]; 10.2% with Cortical neurone [8]; 80% in the test with Cortical neurone [9]; 5% in the test on Cortical neurone [10]. The compound also showed a pIC50 in [2] of under 2.00.
In the case of `COc1cc(CCCCCCCCCCCCCCO)c(OC)c(OC)c1OC`, the Activity with Cortical neurone [1] is recorded as 108%.
Consider `COc1ccc(OC)c(CCCCCCCCCCCCCCO)c1`, for which, in the test on Cortical neurone [1], the Activity is given as 110%. Besides, the pIC50 in test [2] is under 2.00.
As to `COc1cc(OC)c(OC)cc1CCCCCCCCCCCCCCCCO`, the Activity in the test with Cortical neurone [1] stood at 135%. Besides, the pIC50 in test [2] was 3.14.
For the compound `Cc1c(C)c2c(c(C)c1O)CCC(C)(C(=O)O)O2` (stereo unspecified) [TROLOX], the pIC50 in [2] is 3.22.

As usually defined, the pIC50 is −log10 of the IC50, conventionally taken in molar units.
